Shown are actives, neighbours in structure and some others; about 2.4% of the full set was active somewhere.
Cneo AK release = Cryptococcus neoformans lysis via adenylate kinase release | actives 0.2% (n = 360,000) | C. neoformans lysis, adenylate kinase release luminescence, 4 h; normalised: neutral wells 0, clomiphene wells 100 | lysis activity, % at 15 µM;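 active = mean lysis activity across replicates of at least 80%, whatever share of replicates individually reach that level; inactive = mean lysis activity below 80%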
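Material – Cryptococcus neoformans yeast cells · Quantity – 5 × 10^6 yeast cells/mL · Buffer or medium – YPD medium · Compound – single dose · Timing – 4 h static compound exposure, 37 °C, read 1 h post-reagent · Signal – adenylate kinase release luminescence · Read-out basis – lysis from increased AK signal · Benchmarks – Clomiphene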
GSIS activator = GLuc luminescence reporter in INS-1E cells, primary screen for activators of glucose-dependent secretion of insulin; activation, % at 16.6 µM; INS-1E GLuc reporter insulin secretion, 2-3 h; actives 0.61% (n = 370,000);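 active = lowest replicate activation of at least 40%, so every replicate reaches that level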;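 also: 0% = median of neutral control wells and 100% = median of IBMX positive control wells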
miR122 inh = blocks miR-122 activity in Huh7 sensor cells; Huh7 miR-122 Renilla luciferase sensor, 48 h; neutral wells = 0, positive control = 100; activation (reporter increase), % at 12.5 µM; actives 0.3% (n = 340,000);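 active = mean replicate activation score at least 90 and every replicate individually at or above 90; inconclusive = only one of the two criteria met; inactive = neither criterion met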;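 also: higher luciferase means less miR-122 activity so hits act as miR-122 inhibitors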
Env fusion inh = blocks HIV Env-driven cell-cell fusion | actives 1.1% (n = 360,000) | inhibition, % at 12.3 µM | AID 651610 | HeLa-JRFL Env/CEM21 cell fusion, luciferase;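 active = mean replicate inhibition score of at least 50 and every replicate individually at or above 50; inconclusive = only one of the two criteria met; inactive = mean below 50 and not all replicates reaching 50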;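 also: 0% = plate neutral controls and 100% = maraviroc near 300 nM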
Rtt109 Vps75 = inhibitors of Candida albicans Rtt109/Vps75 histone acetyltransferase; Q5AAJ8; inhibition, % at 34.9 µM; purified Rtt109/Vps75, ThioGlo CoA-SH fluorescence, 4 h; actives 0.16% (n = 330,000);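 active = inhibition of at least 50% in every replicate; inconclusive = best replicate reaches 50% inhibition but some replicates fall short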
dFosB act-1 = enhances mouse delta FosB homodimer DNA binding; P13346; purified delta FosB, TAMRA-CDK5 oligo fluorescence polarization; percent of positive-control signal above neutral wells; activation, % at 25 µM; actives 0.99% (n = 340,000);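 active = mean activation above about 17%, with every replicate also reaching it, limit read from the data, passing the limit was not always enough; inconclusive = only one of the two conditions met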
Target sequence (P13346 whole entry, looked up): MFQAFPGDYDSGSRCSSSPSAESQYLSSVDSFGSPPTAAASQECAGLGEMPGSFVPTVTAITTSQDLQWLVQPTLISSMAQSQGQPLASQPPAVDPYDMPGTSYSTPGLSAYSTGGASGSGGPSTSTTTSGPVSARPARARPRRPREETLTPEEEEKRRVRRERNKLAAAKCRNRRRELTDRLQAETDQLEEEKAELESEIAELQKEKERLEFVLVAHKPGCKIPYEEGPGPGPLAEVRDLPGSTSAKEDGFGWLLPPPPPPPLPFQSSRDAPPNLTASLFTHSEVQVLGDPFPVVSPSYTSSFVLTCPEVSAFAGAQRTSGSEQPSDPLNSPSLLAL
dFosB act-2 = delta FosB (mouse) homodimer activation. activation, % at 24.9 µM. purified delta FosB, TAMRA-CDK5 oligo fluorescence polarization; normalised: neutral wells 0, positive control 100. AID 588690. 2,400 tested, under 10 active. shares compounds with dFosB act-1;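 active = highest replicate activation at or above 34% and every replicate reaching that threshold; inconclusive = meets only one of the two criteria; inactive = meets neither criterion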;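 also: higher polarization means more probe DNA bound by delta FosB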
* hit, by the source's call; ? = inconclusive; . = not tested or not shown; [ ] = remark or other dose.

SMILES	Cneo AK release	GSIS activator	miR122 inh	Env fusion inh	Rtt109 Vps75	dFosB act-1	dFosB act-2
C[C@@H]1CN([C@@H](C)CO)C(=O)c2cccc(NC(=O)Nc3ccccc3)c2O[C@@H]1CN(C)C(=O)Nc1ccc(C(F)(F)F)cc1	-2	-8	13[16.7 µM]	0[16.7 µM]	.	.	.
N#Cc1c(NCCN)nc(-c2ccco2)c2c1CCCC2	.	.	-3	.	-6	26*	4
COc1ccc2c3c(n(C)c2c1)[C@H](CO)N(CC1CC1)CC31CN(C(=O)Nc2ccccc2)C1	.	-14	.	.	.	.	.
NC(=O)c1cc(-c2ccccc2)nc2ccc(Br)cc12	1	.	-3	-22	2	23*	3
CCc1nc(N)nc(N)c1-c1ccc(Cl)c([N+](=O)[O-])c1	.	21	.	6	0	-12	.
COc1ccc(S(=O)(=O)N(C)C[C@H]2Oc3ccc(NS(=O)(=O)c4ccc(F)cc4)cc3CC(=O)N([C@@H](C)CO)C[C@H]2C)cc1	.	-5	0[16.7 µM]	1[16.7 µM]	.	.	.
CCc1ccc(NC(=O)c2c(C(=O)Nc3ccccc3)sc3nc(C)cc(=O)n23)cc1	.	12	.	21	6	35*	-1
COc1ccc(NC(=O)Nc2ccc3c(c2)C(=O)N([C@@H](C)CO)C[C@@H](C)[C@@H](CN(C)Cc2ccc4c(c2)OCO4)OCCCC[C@@H](C)O3)cc1	0	-20	-1[16.7 µM]	10[16.7 µM]	.	.	.
C[C@@H]1CN([C@@H](C)CO)C(=O)c2cc(-c3ccccc3F)cnc2O[C@H]1CN(C)Cc1ccc(F)cc1	0	11	-2[16.7 µM]	24[16.7 µM]	.	.	.
Cc1cc(C)c2sc(N(CCN(C)C)C(=O)c3ccc4ccccc4c3)nc2c1	4	24	.	-4	0	39*	6
COc1ccc(S(=O)(=O)Nc2cccc3c2O[C@@H](CN(C)C(=O)Nc2cccc4ccccc24)[C@H](C)CN([C@H](C)CO)C3=O)cc1	.	-14	0[16.7 µM]	-3[16.7 µM]	.	.	.
CN(C)c1nc(NCc2ccccc2)nc(N/N=C/c2ccc3c(c2)OCO3)n1	.	-23	.	-76	4	58*	2
O=C(C[C@H]1C=C[C@@H](NC(=O)Nc2ccc(F)cc2)[C@H](CO)O1)NCc1cccc(F)c1	0	-6	.	-5[16.7 µM]	.	.	.
C[C@H](CO)N1C[C@H](C)[C@H](CN(C)C(=O)c2ccncc2)Oc2ncc(C3=CCCC3)cc2C1=O	-2	14	-7[16.7 µM]	-8[16.7 µM]	.	.	.
COc1ccc(-c2csc(NC(=S)NC(=O)c3ccco3)n2)cc1	.	15	-3	-16	-1	47*	-4
O=S1(=O)N=C(Nc2ccc(S(=O)(=O)N3CCCCC3)cc2)c2ccccc21	.	.	60	.	-4	47*	0
C[C@@H]1CCCCO[C@H](CN(C)S(=O)(=O)c2ccccc2)[C@H](C)CN([C@@H](C)CO)C(=O)c2cc(NC(=O)Cc3ccccc3)ccc2O1	-7	-44	-1[16.7 µM]	-34[16.7 µM]	.	.	.
COc1cc2[nH]c(=O)n(Cc3ccc(C(=O)NCCCN4CCN(C)CC4)cc3)c(=O)c2cc1OC	2	.	.	5	3	32*	-1
COc1ccccc1CNC(=O)CSc1nc(N)c(C#N)c(-c2cccs2)c1C#N	-3	.	-3	.	-4	75*	-4
O=C(NCc1ccccc1Cl)C1CCC(CNc2nc(=S)[nH]c3ccccc23)CC1 (configuration not stated)	.	2	.	14	2	71*	1
O=C(NC(Cc1ccccc1)c1nc2ccccc2[nH]1)c1ccc(Cl)c([N+](=O)[O-])c1 (configuration not stated)	.	1	.	-17	-2	31*	0
O=S(=O)(Nc1cccc(-c2ccc3nncn3n2)c1)c1ccccc1F	.	12	.	-11	5	-3	.
Cc1ccc(N2CC(=O)Nc3c(oc4nc(-c5ccccc5)cc(C)c34)C2=O)cc1	.	11	.	-2	-16	24*	1
CCCNC(=O)N(C)C[C@H]1Oc2ncc(C#Cc3ccncc3)cc2C(=O)N([C@H](C)CO)C[C@@H]1C	-1	1	-3[16.7 µM]	-30[16.7 µM]	.	.	.
CCC(=O)N1CCCCN2[C@@H](CO)[C@@H](c3ccc(C#Cc4cccnc4)cc3)[C@@H]2C1	52	8	-4[16.7 µM]	.	.	.	.
SMILES	Cneo AK release	GSIS activator	miR122 inh	Env fusion inh	Rtt109 Vps75	dFosB act-1	dFosB act-2
CCCNC(=O)N[C@H]1CC[C@@H](CC(=O)NC2CCCCC2)O[C@H]1CO	-1	1	.	-17[16.7 µM]	.	.	.
O=C(COc1ccc(Cl)cc1Cl)Nc1c(-c2cccs2)nc2ccccn12	0	12	-2	-15	-1	119*	2
CC1CC(C)CN(C(=O)COC(=O)c2cccc([N+](=O)[O-])c2)C1 (configuration not stated)	-1	-11	6	8	-2	-1	.
Cc1[nH]nc2nc(SCC(=O)NCCC3=CCCCC3)n(-c3ccc(Br)cc3)c(=N)c12	1	7	3	43	-3	66*	8
CO[C@@H]1CN(C)C(=O)c2cc(NC(=O)CC(F)(F)F)ccc2OC[C@H](C)N(C(C)=O)C[C@@H]1C	.	5	.	7[16.7 µM]	.	.	.
CCc1cccc(NC(=O)CC2Oc3ccccc3NC2=O)c1 (configuration not stated)	2	17	-1	3	-10	21*	0
CC(C)C[C@@H](CN1CCCC1CN1C(=S)NC[C@@H]1Cc1ccc(O)cc1)N1C[C@H](Cc2ccccc2)N(CCc2ccccc2)C1=S (some centres not stated)	1	19	-4	11	18	61*	6
COc1ccc2nc(NC(=O)CS(=O)(=O)Cc3ccccc3)sc2c1	0	4	.	-9	0	74*	-2
CCCNc1c(NS(=O)(=O)c2ccc(C)c(C)c2)c(=O)oc2ccccc12	1	8	-5	7	6	2	.
Cc1noc(C)c1S(=O)(=O)N(C)C[C@H]1OCCCC[C@@H](C)Oc2ccc(NC(=O)Nc3ccc(C(F)(F)F)cc3)cc2C(=O)N([C@H](C)CO)C[C@@H]1C	3	11	-8[16.7 µM]	12[16.7 µM]	.	.	.
CCOC(=O)CSc1nc(N)c(C#N)c(-c2cccs2)c1C#N	0	.	-2	.	-16	-4	.
CC(=O)Nc1ccc(NC(=O)CSc2nc(N)c(NC(=O)c3ccccc3F)c(=O)[nH]2)cc1	2	-6	9	4	-9	17*	-1
CC(C)NC(=O)N(C)C[C@@H]1Oc2ccc(N(C)C)cc2C(=O)N(C)C[C@@H]1C	.	5	.	.	.	.	.
COc1cc2c(cc1OC)-c1cc3ccc(OC)c(OC)c3c[n+]1CC2	0	18	-10	-6	?	28*	-3
CCCCc1c(-c2ccccc2OC)ncn1CCc1ccccc1OC	.	25	.	31	.	.	.
CC(=O)Nc1ccc(NC(=O)c2ccc(NS(=O)(=O)c3cc(C(C)(C)C)cc(C)c3C)cc2)cc1	2	-3	.	.	-1	54*	9
CCN(C(=O)COC(=O)CCc1ccccc1OC)c1c(N)n(Cc2ccccc2)c(=O)[nH]c1=O	2	10	.	2	2	28*	2
